KCNQ1 inh – human KCNQ1 channel inhibition. CHO-K1 KCNQ1, FluxOR thallium flux fluorescence; stronger effect = higher value. B-score at 10 µM. P51787. 310,000 tested, 1.3% active. AID 2642;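 active means compounds whose thallium flux B-score, printed positive for inhibition, exceeds three library SD while starting fluorescence stays within three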;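 further: channel opened by potassium depolarization with thallium stimulus after 20 min compound exposure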
KCNQ1 pot – human KCNQ1 channel potentiation or activation; 310,000 tested, 0.35% active; AID 2648; CHO-K1 KCNQ1, thallium flux FluxOR fluorescence; stronger effect = higher value; B-score at 10 µM;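 active means fluorescence ratio B-score, a plate-corrected score, at least three library SD, with initial intensity B-score within 5 SD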
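Schedule – 37 °C overnight plating, 90-min dark dye load, 20-min compound pretreatment · System – stable KCNQ1 CHO-K1 line · Probe or stimulus – thallium- and potassium-containing depolarizing buffer · Measured by – kinetic FluxOR fluorescence, 10 s baseline plus 110 s post-stimulus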
hERG rescue – shields human hERG channel from block by proarrhythmic agents; Q12809; CHO-hERG, FluxOR thallium flux, dofetilide IC70 present; activation (rescue from dofetilide block), less the hit threshold, % at 10 µM; 310,000 tested, 0.51% active; AID 1511;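 active means activation above the mean of controls blocked by dofetilide plus 5 SD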;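 further: thallium influx through hERG after potassium depolarization seen as dye fluorescence rise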
KCNK3 block – human KCNK3 channel inhibition, primary screen; CHO-KCNK3 thallium flux, FluxOR fluorescence; stronger effect = lower value; B-score at 10 µM; 340,000 tested, 0.84% active; AID 602410;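 active means B-score under library mean minus 4 SD, starting fluorescence ratio at most library mean plus 5 SD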;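 further: more negative B-score means stronger inhibition of thallium flux through KCNK3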
KCNK9 inh – inhibitors of human KCNK9 two-pore domain potassium channel; Q9NPC2; HEK293 KCNK9, FluxOR thallium flux fluorescence; stronger effect = lower value; B-score at 10 µM; 310,000 tested, 1.2% active;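 active means ratio B-score over 3 SD below the library mean, with starting fluorescence within 5 SD of its mean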;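 further: negative B-score means less thallium flux so channel inhibition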
Kir21 inh – inhibitors of mouse Kir2.1 inward-rectifier potassium channel | HEK293-Kir2.1, FluxOR thallium flux fluorescence; stronger effect = lower value | B-score at 10 µM | P35561 | AID 1672 | 310,000 tested, 0.85% active;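 active means fluorescence ratio B-score at or below minus 3 SD of library scores, with starting-brightness B-score within 2 SD, cut at about -4.2 in these data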;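 further: channel flux triggered by added potassium and thallium sulfate stimulus; B-score of peak minus minimum fluorescence over baseline after thallium stimulus; more negative B-score means stronger Kir2.1 block with less thallium influx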
Target sequence (P35561 whole entry, looked up): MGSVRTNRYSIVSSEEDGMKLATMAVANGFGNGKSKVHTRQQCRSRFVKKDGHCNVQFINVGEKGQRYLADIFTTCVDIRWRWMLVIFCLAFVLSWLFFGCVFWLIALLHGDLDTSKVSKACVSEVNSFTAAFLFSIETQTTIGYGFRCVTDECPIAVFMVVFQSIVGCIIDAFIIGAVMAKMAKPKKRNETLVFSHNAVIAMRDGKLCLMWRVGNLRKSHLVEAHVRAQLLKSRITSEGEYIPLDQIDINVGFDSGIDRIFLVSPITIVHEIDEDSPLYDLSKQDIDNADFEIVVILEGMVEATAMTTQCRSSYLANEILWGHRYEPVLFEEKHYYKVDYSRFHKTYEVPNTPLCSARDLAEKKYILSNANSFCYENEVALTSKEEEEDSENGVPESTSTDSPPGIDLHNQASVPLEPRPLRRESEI
A number is an active result; - = inactive; . = no result shown. Compounds with a hit are over-represented: about 3.7% of the library has one in this group of screens.

SMILES | KCNQ1 inh | KCNQ1 pot | hERG rescue | KCNK3 block | KCNK9 inh | Kir21 inh
COc1ccccc1CC(=O)Nc1cc2oc3ccccc3c2cc1OC | - | - | - | - | -6.94 | -
COCCN(C(=O)COC(=O)CCCOc1ccc(OC)cc1)c1c(N)n(Cc2ccccc2)c(=O)[nH]c1=O | - | - | - | - | - | -
COc1cccc(-n2ccnc2SCC(=O)N2CCCc3ccccc32)c1 | - | - | - | - | - | -7.5
O=C(COC(=O)c1cccc(S(=O)(=O)NCc2ccccc2)c1)c1ccccc1 | - | - | - | - | - | -
CCOC(=O)C(C(=O)OCC)C(C(=O)OCC)N1CCOCC1 (configuration not stated) | - | 10 | - | - | - | -
CCCc1nc2ccccc2c(C(=O)OCC(=O)N2CCc3ccccc32)c1CC | - | - | - | - | -6.6 | -
COc1ccc(OC)c(NC(=O)C(=O)NNC(=O)c2cccs2)c1 | - | - | 5.5 | - | - | -
COc1ccc(C2CCCN2CC(O)COc2ccccc2C(C)C)cc1 (configuration not stated) | - | - | - | - | - | -11
C=CCN1C=CC(=C/C=C(/C#N)C(=O)OCC)C=C1 | 11 | - | - | - | - | -
O=C(NN1C(=O)/C(=C/c2ccc(O)c([N+](=O)[O-])c2)SC1=S)c1ccccc1Cl | 7 | - | - | - | - | -
C/C(=N\NC(=S)NCc1ccccc1)c1ccc(C#N)cc1 | - | - | - | - | - | -
Cc1ccc(Cl)cc1N(CC(=O)Nc1cccc(N(C)S(C)(=O)=O)c1)S(C)(=O)=O | - | - | - | - | - | -
CCOC(=O)Cc1csc(NC(=O)CCCC(=O)O)n1 | - | - | - | - | - | -
CSCC[C@H](NC(=O)c1ccc2c(c1)OCO2)c1nnc2ccccn12 | - | - | - | - | - | -
C=CCOc1ccc(C(c2c(C)n(C)n(-c3ccccc3)c2=O)c2c(C)n(C)n(-c3ccccc3)c2=O)cc1 | - | - | - | - | - | -
CC(=O)Nc1ccc(C(=O)CSc2nnc(-c3ccccc3F)n2CCc2ccccc2)cc1 | . | . | . | - | . | .
O=C(CC(=O)c1ccccc1[N+](=O)[O-])c1ccccc1 | - | - | - | . | - | -
O=C(CNC(=O)c1cccs1)N/N=C/c1c(F)cccc1Cl | - | - | - | - | - | -
O=C(CCC(=O)c1cccs1)NCCc1ccc(F)cc1 | - | - | - | - | - | -
COc1ccc(S(=O)(=O)N2CCC(C(=O)NC3CC3)CC2)cc1OC | - | - | - | - | - | -
CC(=O)Oc1ccc(C(c2ccc(OC(C)=O)cc2)c2ccccn2)cc1 | - | - | - | - | - | -4.3
COc1ccc(CNc2ccc(Cl)cc2)cc1Cn1ccnc1 | - | - | - | - | - | -4.3
COc1ccc(C(=O)N2N=C3CC(C)(C)OCC3C2c2ccccc2)cc1 (configuration not stated) | - | - | - | - | - | -
Cc1cccc(NC(=O)c2ccccn2)c1C | - | - | - | - | - | -
CCC(=O)Nc1ccc(C(=O)CN2C(=O)NC3(CCCCCC3)C2=O)cc1 | . | . | . | - | . | .
SMILES | KCNQ1 inh | KCNQ1 pot | hERG rescue | KCNK3 block | KCNK9 inh | Kir21 inh
O=[N+]([O-])c1ccc(NC(=S)NCCc2ccc(Cl)cc2)cc1 | 8 | - | - | - | - | -
Cc1c(N2C(=O)/C(=C\c3ccccc3O)SC2=S)c(=O)n(-c2ccccc2)n1C | - | 42 | 17 | - | - | -
Cc1ccc(NC(=O)CC(O)(C(F)(F)F)C(F)(F)F)cc1 | 7 | - | - | - | - | -
CCOc1ccc(-c2c(=O)n(OCc3ccccn3)c3ccccc3[n+]2[O-])cc1 | - | - | - | - | - | -
CC(Oc1cccnc1[N+](=O)[O-])C(=O)N1CCc2ccccc21 (configuration not stated) | . | . | . | - | . | .
O=C(NCc1cn2ccccc2n1)C1CCC(=O)N(Cc2ccccc2F)C1 (configuration not stated) | - | - | - | - | - | -
CC(C)N(C(=O)CSc1ccc(S(=O)(=O)N2CCCCC2)cn1)C(C)C | . | . | . | - | . | .
O=C(CSc1ccc2ccccc2c1)N1CCN(c2ccc(O)cc2)CC1 | - | - | - | - | - | -4.23
Cc1cccc(OCC(=O)N2CCCc3ccccc32)c1 | - | - | - | - | - | -
O=C(c1cc(COc2ccc3ncccc3c2)on1)N1CCCC1 | - | - | - | - | - | -
Cc1ccc(-n2ncc3c(NNC(=O)c4cccs4)ncnc32)cc1 | - | - | 5.7 | - | - | -
CC(C)n1c(SCc2ccccc2F)nc2c1c(=O)n(C)c(=O)n2C | - | - | - | - | - | -4.6
CCOc1cc(CNc2ccccc2)cc(Br)c1OCc1ccccc1F | - | - | - | - | -7.64 | -
COc1ccc(CC(=O)N(c2ccccc2)c2nc(C)cs2)cc1 | - | - | - | - | - | -5.54
CN1/C(=C\C(=S)Nc2ccccc2)C(C)(C)c2ccccc21 | - | - | - | - | -6.9 | -
O=C(c1cccs1)c1ccc(-c2cccs2)s1 | - | - | - | - | -6.8 | -
CCOC(=O)c1c(NC(=O)c2ccccc2C(=O)O)sc2c1CCC2 | - | - | - | - | - | -
COc1ccc(CCNC(=O)c2cc(C(=O)c3cc(Cl)ccc3O)cn(CCc3ccc(OC)cc3)c2=O)cc1 | 8 | - | - | - | - | -
COc1ccc(-c2nnc(Nc3nc4c(OC)cccc4s3)o2)cc1 | - | 50 | 12 | - | - | -
CCCc1nc2oc3c(NCCN(C)C)ncnc3c2c2c1CCCC2 | - | 8 | - | - | - | -
COc1ccc(-c2cc(-c3nnc(COC(=O)C4CC4)o3)c3ccccc3n2)cc1OC | - | - | - | - | - | -
CC1=C(C(=O)Nc2ccccc2)C(c2ccco2)C(C#N)=C(SCC(=O)OC(C)C)N1 (configuration not stated) | - | - | - | -9.8 | - | -
COc1ccc(-n2c(=S)[nH]c3ccccc32)cc1 | - | - | - | - | - | -
Cc1ccc(-n2[nH]c(C)c(/C=N/Nc3ccc([N+](=O)[O-])cc3[N+](=O)[O-])c2=O)cc1 | 7 | - | - | - | - | -
COC(=O)c1ccccc1Oc1nc(Cl)cc(OC)n1 | - | - | - | - | - | -
O=C(Cn1c(=O)oc2cc(S(=O)(=O)N3CCc4ccccc43)ccc21)NC1CCCC1 | - | - | - | - | -8.76 | -
CC(C)(C)c1ccc(CN2C3=NCCCN3c3ccccc32)cc1 | 11 | - | - | - | - | -

Bioassay records deposited in PubChem BioAssay by Johns Hopkins Ion Channel Center.
